Consider five compounds from ChEMBL document CHEMBL1149671, “Enantiopure five-membered cyclicdiamine derivatives as potent and selective inhibitors of factor Xa. Improving in vitro metabolic stability via core modifications” (Bioorg Med Chem Lett, 2007).

The structures appear in SMILES notation.

Series [1] can be described thus: Clearance in dog at 0.5 mg/kg, iv. Particulars: in vivo. In kind it is ADME, organism-based, Canis lupus familiaris. On the set-up: dose 0.5 mg/kg, route intravenous. In outline:
(§1)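 Dogs. Intravenous dose 0.5 mg/kg, used for clearance (L/kg/h), steady-state volume of distribution (L/kg) and iv half-life.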

Series [2] is described as follows: Metabolic stability in human liver microsomes after 10 mins. The class given is ADME, Microsome. Particulars: read-out: Stability. The gist of the method:
(§2)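 Human liver microsomes, 10-min incubation. Metabolic stability given as % compound remaining. Microsomal intrinsic clearance rate (nmol/min/mg) is based on the % remaining after 10 min.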
In general terms: Liver microsomes are vesicles of endoplasmic reticulum, rich in cytochrome P450 enzymes.

For series [3], the system named is Liver microsomes. Kind of series: Metabolic stability in human liver microsomes assessed as microsomal intrinsic clearance rate. The class given is ADME, Microsome. The gist of the method: as §2
Series [4] can be described thus: Bioavailability in dog at 0.2 mg/kg, po. The class given is ADME, organism-based, Canis lupus familiaris. Conditions: in vivo. The gist of the method: as §1
A short description of series [5]: Permeability across Caco-2 cells. In kind it is ADME, cell-based. Conditions: human, read-out: permeability. Background: Caco-2 monolayers are a common model of the intestinal barrier.
Series [6] is described as follows: Half life in dog at 0.2 mg/kg, po. The arrangement: dose 0.2 mg/kg, route oral. In kind it is ADME, organism-based, Canis lupus familiaris. Particulars: in vivo.
A short description of series [7]: Volume of distribution at steady state in dog at 0.5 mg/kg, iv. In kind it is ADME, organism-based, Canis lupus familiaris. The arrangement: dose 0.5 mg/kg, route intravenous. Conditions: in vivo, read-out: Vdss. In outline: as §1
A short description of series [8]: Half life in dog at 0.5 mg/kg, iv. The class given is ADME, organism-based, Canis lupus familiaris. On the set-up: dose 0.5 mg/kg, route intravenous. Conditions: in vivo. In outline:
as §1

Series [9] is described as follows: Inhibition of human chymotrypsin.
For series [10], the target named is Tissue-type plasminogen activator (Homo sapiens, UniProt P00750). Kind of series: Inhibition of human tissue plasminogen activator.
Series [11] has as its target Trypsin (Homo sapiens, UniProt P07477+P07478+P35030). Kind of series: Inhibition of human trypsin. The class given is protein assay.
For series [12], the target named is Vitamin K-dependent protein C (Homo sapiens, UniProt P04070). Kind of series: Inhibition of human activated protein C.
For series [13], the target named is T1, Coagulation factor VII (Homo sapiens, UniProt P08709).
T1 sequence (P08709 whole entry): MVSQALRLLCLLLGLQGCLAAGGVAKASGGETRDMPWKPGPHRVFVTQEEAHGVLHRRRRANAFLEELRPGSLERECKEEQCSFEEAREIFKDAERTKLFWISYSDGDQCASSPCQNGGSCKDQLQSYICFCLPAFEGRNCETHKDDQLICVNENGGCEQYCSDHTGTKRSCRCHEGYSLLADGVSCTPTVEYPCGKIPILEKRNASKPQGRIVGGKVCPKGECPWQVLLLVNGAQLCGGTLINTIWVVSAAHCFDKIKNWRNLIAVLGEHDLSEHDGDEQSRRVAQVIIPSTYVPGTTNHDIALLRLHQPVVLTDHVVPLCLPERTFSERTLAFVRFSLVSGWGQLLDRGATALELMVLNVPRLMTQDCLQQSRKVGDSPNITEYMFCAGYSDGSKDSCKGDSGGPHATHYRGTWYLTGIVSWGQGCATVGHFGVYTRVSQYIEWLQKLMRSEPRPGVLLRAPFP
Kind of series: Inhibition of human factor 7a.

Series [14] has as its target Plasminogen (Homo sapiens, UniProt P00747). Kind of series: Inhibition of human Plasmin.
Series [15] deals with Urokinase-type plasminogen activator (Homo sapiens, UniProt P00749). Kind of series: Inhibition of human urokinase.
Series [16] deals with Plasma kallikrein (Homo sapiens, UniProt P03952). Kind of series: Inhibition of human plasma kallikrein. In kind it is cell-free.
Series [17] deals with T2, Coagulation factor X (Homo sapiens, UniProt P00742). Kind of series: Inhibition of human factor 10a.
For series [18], the target named is Prothrombin (Homo sapiens, UniProt P00734). Kind of series: Inhibition of human thrombin.
The target in series [19] is Coagulation factor XI (Homo sapiens, UniProt P03951). Kind of series: Inhibition of human factor 11a.
Series [20] is described as follows: Cytotoxicity against HEK cells. The class given is cell-based. Particulars: Homo sapiens, HEK293.
Series [21] deals with T2, Coagulation factor X. Kind of series: Inhibition of human factor 10a in presence of saturating prothrombin at 37 degC. The gist of the method:
(§3)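 Purified human factor Xa. […] Prothrombinase-type inhibition measured with prothrombin as substrate at 25 °C, and with saturating prothrombin at 37 °C. Values are averages of at least 2 determinations.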

For series [22], the target named is T2, Coagulation factor X. Kind of series: Inhibition of human factor 10a in presence of prothrombin at 25 degC. The gist of the method:
as §3

In series [23] the target is T2, Coagulation factor X. Kind of series: Inhibition of human factor 10a in presence of tripeptide substrate at 37 degC.
Series [24] deals with T2, Coagulation factor X. Kind of series: Inhibition of human factor 10a in presence of tripeptide substrate at 25 degC.

Sequence of Plasminogen (P00747 97-580 limits assumed): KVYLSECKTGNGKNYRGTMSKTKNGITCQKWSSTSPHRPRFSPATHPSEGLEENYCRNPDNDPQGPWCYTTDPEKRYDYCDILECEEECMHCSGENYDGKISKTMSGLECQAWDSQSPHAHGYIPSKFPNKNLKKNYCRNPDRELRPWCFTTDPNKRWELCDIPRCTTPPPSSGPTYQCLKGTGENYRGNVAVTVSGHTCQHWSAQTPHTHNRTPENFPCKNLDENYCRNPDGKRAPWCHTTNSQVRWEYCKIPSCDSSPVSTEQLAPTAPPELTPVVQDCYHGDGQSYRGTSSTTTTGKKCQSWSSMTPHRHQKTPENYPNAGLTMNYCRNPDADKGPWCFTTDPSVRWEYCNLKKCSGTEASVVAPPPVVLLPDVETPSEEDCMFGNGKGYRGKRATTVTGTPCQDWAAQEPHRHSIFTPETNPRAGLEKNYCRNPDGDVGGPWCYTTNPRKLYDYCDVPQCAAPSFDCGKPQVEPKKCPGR
Sequence of Plasminogen (P00747 581-810 limits assumed): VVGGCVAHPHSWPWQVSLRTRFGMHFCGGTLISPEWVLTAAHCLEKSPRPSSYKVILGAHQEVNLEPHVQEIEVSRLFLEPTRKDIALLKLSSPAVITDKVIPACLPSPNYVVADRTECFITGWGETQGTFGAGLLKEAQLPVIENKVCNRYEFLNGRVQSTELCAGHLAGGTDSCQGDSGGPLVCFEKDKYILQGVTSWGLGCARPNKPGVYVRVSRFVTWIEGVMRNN
Sequence of Plasma kallikrein (P03952 20-390 limits assumed): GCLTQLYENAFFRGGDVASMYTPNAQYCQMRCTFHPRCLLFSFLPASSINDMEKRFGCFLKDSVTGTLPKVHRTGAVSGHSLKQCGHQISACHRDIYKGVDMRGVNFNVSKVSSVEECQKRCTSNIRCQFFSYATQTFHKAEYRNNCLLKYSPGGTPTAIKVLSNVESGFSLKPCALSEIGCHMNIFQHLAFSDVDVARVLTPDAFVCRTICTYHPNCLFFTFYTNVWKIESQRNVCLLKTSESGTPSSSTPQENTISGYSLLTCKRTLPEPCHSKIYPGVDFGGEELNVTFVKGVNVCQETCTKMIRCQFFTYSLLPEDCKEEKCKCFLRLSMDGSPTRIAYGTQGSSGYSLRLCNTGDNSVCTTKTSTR
Sequence of Plasma kallikrein (P03952 391-638 limits assumed): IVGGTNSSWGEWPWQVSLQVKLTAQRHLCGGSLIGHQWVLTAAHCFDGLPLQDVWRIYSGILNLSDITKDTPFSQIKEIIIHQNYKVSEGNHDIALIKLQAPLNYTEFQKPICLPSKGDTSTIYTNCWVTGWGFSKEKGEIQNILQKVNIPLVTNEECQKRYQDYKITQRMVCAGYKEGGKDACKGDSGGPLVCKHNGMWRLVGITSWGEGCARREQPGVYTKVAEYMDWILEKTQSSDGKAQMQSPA
Sequence of Vitamin K-dependent protein C (P04070 43-197 limits assumed): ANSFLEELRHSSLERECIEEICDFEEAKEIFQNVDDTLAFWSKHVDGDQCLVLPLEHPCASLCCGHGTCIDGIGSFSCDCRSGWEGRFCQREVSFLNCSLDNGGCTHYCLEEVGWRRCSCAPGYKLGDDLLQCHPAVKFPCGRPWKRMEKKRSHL
Sequence of Vitamin K-dependent protein C (P04070 212-461 limits assumed): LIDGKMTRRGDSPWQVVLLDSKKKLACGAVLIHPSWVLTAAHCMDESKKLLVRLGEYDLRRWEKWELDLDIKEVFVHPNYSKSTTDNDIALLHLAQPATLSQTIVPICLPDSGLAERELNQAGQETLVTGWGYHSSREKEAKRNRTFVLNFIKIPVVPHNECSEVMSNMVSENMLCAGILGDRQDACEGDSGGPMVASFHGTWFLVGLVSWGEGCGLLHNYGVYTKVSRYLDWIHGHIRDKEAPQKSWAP
Sequence of Tissue-type plasminogen activator (P00750 whole entry): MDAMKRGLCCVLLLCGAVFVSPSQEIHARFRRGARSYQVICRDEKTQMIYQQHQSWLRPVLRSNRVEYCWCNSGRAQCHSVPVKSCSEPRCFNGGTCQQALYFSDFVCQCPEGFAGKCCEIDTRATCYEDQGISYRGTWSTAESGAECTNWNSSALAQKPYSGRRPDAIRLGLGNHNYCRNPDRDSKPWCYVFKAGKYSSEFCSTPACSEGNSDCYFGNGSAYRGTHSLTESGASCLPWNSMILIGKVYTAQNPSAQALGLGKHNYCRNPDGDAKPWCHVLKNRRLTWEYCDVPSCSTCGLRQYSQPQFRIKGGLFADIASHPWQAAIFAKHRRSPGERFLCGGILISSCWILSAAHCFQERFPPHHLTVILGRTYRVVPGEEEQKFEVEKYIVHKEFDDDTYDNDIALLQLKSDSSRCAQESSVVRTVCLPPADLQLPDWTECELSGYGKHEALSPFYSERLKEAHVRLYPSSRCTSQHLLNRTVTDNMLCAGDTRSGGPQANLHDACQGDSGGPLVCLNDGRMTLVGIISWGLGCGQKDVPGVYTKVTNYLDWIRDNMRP
T2 sequence (P00742 41-179 limits assumed): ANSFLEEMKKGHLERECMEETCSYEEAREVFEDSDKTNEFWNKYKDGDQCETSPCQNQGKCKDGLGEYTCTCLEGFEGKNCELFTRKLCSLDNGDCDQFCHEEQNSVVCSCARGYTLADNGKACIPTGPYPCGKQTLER
T2 sequence (P00742 235-488 limits assumed): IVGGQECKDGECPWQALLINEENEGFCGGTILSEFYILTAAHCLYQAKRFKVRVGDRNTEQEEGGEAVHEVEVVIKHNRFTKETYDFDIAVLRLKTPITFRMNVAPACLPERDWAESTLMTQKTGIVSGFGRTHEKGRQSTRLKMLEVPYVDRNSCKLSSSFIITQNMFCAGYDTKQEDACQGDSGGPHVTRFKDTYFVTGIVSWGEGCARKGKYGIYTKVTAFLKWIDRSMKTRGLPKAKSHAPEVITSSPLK
Sequence of Coagulation factor XI (P03951 19-387 limits assumed): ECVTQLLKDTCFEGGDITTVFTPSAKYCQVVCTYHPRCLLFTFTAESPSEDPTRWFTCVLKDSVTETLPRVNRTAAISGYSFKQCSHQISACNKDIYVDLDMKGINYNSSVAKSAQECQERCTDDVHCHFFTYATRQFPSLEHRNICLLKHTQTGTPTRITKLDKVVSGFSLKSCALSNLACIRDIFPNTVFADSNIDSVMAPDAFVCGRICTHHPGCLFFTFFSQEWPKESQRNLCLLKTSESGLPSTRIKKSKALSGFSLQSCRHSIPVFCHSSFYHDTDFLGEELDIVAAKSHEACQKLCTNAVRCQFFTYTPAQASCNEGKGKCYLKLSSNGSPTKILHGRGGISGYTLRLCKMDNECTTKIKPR
Sequence of Coagulation factor XI (P03951 388-625 limits assumed): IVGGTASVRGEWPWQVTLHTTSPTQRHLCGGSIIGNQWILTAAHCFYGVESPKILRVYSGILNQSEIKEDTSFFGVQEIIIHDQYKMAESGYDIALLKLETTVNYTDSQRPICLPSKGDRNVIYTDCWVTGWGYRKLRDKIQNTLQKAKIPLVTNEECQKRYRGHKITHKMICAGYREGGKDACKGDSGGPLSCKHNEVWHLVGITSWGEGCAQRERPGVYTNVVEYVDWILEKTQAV

With `O=C(N[C@H]1CCC[C@H]1NC(=O)c1ccc(Cl)s1)c1ccc(-n2ccccc2=O)cc1`, the clearance is 11.7 mL/min/kg in series [1] and 0.063 nmol/min/mg in series [3]. Also, the remaining at 10 min in [2] is 79%. Also, the bioavailability in series [4] came to 60%. The Papp in series [5] was determined as 9.2 ×10⁻⁶ cm/s. The half-life in series [6] and in [8] was 42 min throughout. Moreover, the Vd in [7] is 0.8 L/kg.
Consider `O=C(N[C@H]1C[C@H](CO)C[C@H]1NC(=O)c1ccc(Cl)s1)c1ccc(-n2ccccc2=O)cc1`, for which the Ki in series [9] was greater than 20 µM; in series [10] it was greater than 21 µM; in series [11] it was greater than 5 µM; in series [12], greater than 21 µM; in [13], greater than 11 µM; in [14], greater than 22 µM. Also, the Ki was greater than 14 µM in series [15], greater than 10.8 µM in series [16] and 0.00056 µM in series [17]. Further, in [2], the remaining at 10 min is 100%.
Compound `CC(=O)N1C[C@H](NC(=O)c2ccc(-n3ccccc3=O)cc2)[C@H](NC(=O)c2ccc(Cl)s2)C1` gave a clearance in [1] of 30 mL/min/kg. The Ki in series [9] is greater than 20 µM; in [10], greater than 21 µM; in series [11], greater than 5 µM; in series [18] it was 5.44 µM; in [12] it was greater than 21 µM; in series [19], 10.2 µM. Besides, the Ki was greater than 11 µM in series [13]; greater than 22 µM in series [14]; greater than 14 µM in series [15]; greater than 6 µM in series [16]; 0.00058 µM in series [17]. Further, the CL in series [3] came to 0 nmol/mg/min. Besides, the bioavailability in series [4] is 5%. For the same compound, the Papp in series [5] was less than 1.5 ×10⁻⁶ cm/s. Further, the IC50 in series [20] was greater than 100 µM. For the same compound, the half-life in series [6] and in [8] was 48 min each time. Also, the Vd in series [7] came to 2.4 L/kg.
On to `O=C(N[C@H]1c2ccccc2C[C@H]1NC(=O)c1ccc(Cl)s1)c1ccc(-n2ccccc2=O)cc1`, for which, in [2], the remaining at 10 min is 32%. Also, the Ki in series [17] is 0.00027 µM.
The compound `CCOC(=O)N1C[C@H](NC(=O)c2ccc(-n3ccccc3=O)cc2)[C@H](NC(=O)c2ccc(Cl)s2)C1` showed a clearance in [1] of 43.3 mL/min/kg. Also, the Ki was greater than 20 µM in series [9]; greater than 21 µM in [10]; 0.03 µM in series [21]; greater than 5 µM in series [11]; 4.02 µM in series [18]; greater than 21 µM in series [12]. Also, the Ki in series [19] was 7.38 µM; in series [13], greater than 11 µM; in [22], 0.0075 µM; in series [14], greater than 22 µM; in series [23], 0.0026 µM; in series [15] it was greater than 14 µM. Also, the Ki in series [16] was greater than 6 µM; in series [17], 0.0005 µM; in [24], 0.00073 µM. Moreover, in series [3], the CL amounted to 0 nmol/mg/min. Also, the bioavailability in [4] turned out to be 25%. In addition, the Papp in [5] amounted to 2.5 ×10⁻⁶ cm/s. The IC50 in series [20] is greater than 100 µM. For the same compound, the values for the half-life in series [6] and in [8] were 162 min and 84 min, respectively. In addition, the Vd in series [7] is 2.4 L/kg.

The term bioavailability denotes dose-corrected exposure relative to a reference, in per cent. As usually defined, the half-life is the time needed for the level to fall by half in the phase considered. A low value points to rapid decline. The term Ki denotes a measure of affinity in units of concentration, obtained from inhibition or displacement. By IC50 is commonly meant the concentration needed to halve the response being measured.
